Laboratory results taken from ChEMBL document CHEMBL1143745, “Utility of 6-amino-2-thiouracil as a precursor for the synthesis of bioactive pyrimidine derivatives” (2007).

Key:
NCI-H460 [1] = test: Cytotoxicity against human H460 cells assessed as surviving fraction at 5 ug/ml after 48 hrs by ELISA; type: functional
Summary of the method: (§1)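 SRB assay in human liver carcinoma HEPG2 or lung carcinoma H460 cells. Cells are seeded at 10⁴ per well and allowed to attach for 24 h. Compound is added at 0, 1, 2.5, 5 and 10 µg/ml, in triplicate wells per dose, for 48 h continuous exposure at 37 °C in 5% CO₂. Cells are then fixed and stained with sulforhodamine B. Bound dye is recovered in Tris-EDTA and read on an ELISA reader. Surviving fraction is plotted against concentration. Cisplatin is the positive control.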

Bacillus subtilis = test: Antimicrobial activity against Bacillus subtilis; type: functional
Summary of the method: (§2)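 Disk diffusion. A sterile filter-paper disk saturated with a measured quantity of sample is placed on agar heavily seeded with a spore suspension of the test organism. Bacteria are grown on nutrient agar and fungi on Dox's medium. The diameter of the clear inhibition zone around the disk is taken as the inhibitory measure. Ampicillin is the antibacterial reference and nystatin the antifungal reference.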

Enterococcus faecalis = test: Antimicrobial activity against Streptococcus faecalis; type: functional; summary of the method: as §2
Neisseria gonorrhoeae = test: Antimicrobial activity against Neisseria gonorrhoeae; type: functional; summary of the method: as §2
HepG2 [2] = test: Cytotoxicity against HEPG2 cells assessed as surviving fraction at 10 ug/ml after 48 hrs by ELISA; type: functional, Homo sapiens; summary of the method: as §1
HepG2 [3] = test: Cytotoxicity against HEPG2 cells assessed as surviving fraction at 5 ug/ml after 48 hrs by ELISA; type: functional, Homo sapiens; summary of the method: as §1
HepG2 [4] = test: Cytotoxicity against HEPG2 cells assessed as surviving fraction at 1 ug/ml after 48 hrs by ELISA; type: functional, Homo sapiens; summary of the method: as §1
NCI-H460 [5] = test: Cytotoxicity against human H460 cells assessed as surviving fraction at 1 ug/ml after 48 hrs by ELISA; type: functional; summary of the method: as §1
Candida albicans = test: Antimicrobial activity against Candida albicans; type: functional; summary of the method: as §2
Staphylococcus aureus = test: Antimicrobial activity against Staphylococcus aureus; type: functional; summary of the method: as §2
HepG2 [6] = test: Cytotoxicity against HEPG2 cells assessed as surviving fraction at 2.5 ug/ml after 48 hrs by ELISA; type: functional, Homo sapiens; summary of the method: as §1
Pseudomonas aeruginosa = test: Antimicrobial activity against Pseudomonas aeruginosa; type: functional; summary of the method: as §2
Saccharomyces cerevisiae = test: Antimicrobial activity against Saccharomyces cerevisiae; type: functional; summary of the method: as §2
NCI-H460 [7] = test: Cytotoxicity against human H460 cells assessed as surviving fraction at 2.5 ug/ml after 48 hrs by ELISA; type: functional; summary of the method: as §1
NCI-H460 [8] = test: Cytotoxicity against human H460 cells assessed as surviving fraction at 10 ug/ml after 48 hrs by ELISA; type: functional; summary of the method: as §1
Escherichia coli = test: Antimicrobial activity against Escherichia coli; type: functional; summary of the method: as §2

Compound | Activity (NCI-H460 [1]) | inhibition zone (IZ) (Bacillus subtilis) | inhibition zone (IZ) (Enterococcus faecalis) | inhibition zone (IZ) (Neisseria gonorrhoeae) | Activity (HepG2 [2]) | Activity (HepG2 [3]) | Activity (HepG2 [4]) | Activity (NCI-H460 [5]) | inhibition zone (IZ) (Candida albicans) | inhibition zone (IZ) (Staphylococcus aureus) | Activity (HepG2 [6]) | inhibition zone (IZ) (Pseudomonas aeruginosa) | inhibition zone (IZ) (Saccharomyces cerevisiae) | Activity (NCI-H460 [7]) | Activity (NCI-H460 [8]) | inhibition zone (IZ) (Escherichia coli)
CCOC(=O)c1c(-c2ccccc2)nc2[nH]c(=S)[nH]c(=O)c2c1C(=O)OCC | 0.771 | 12 mm | 12 mm | 13 mm | 0.805 | 0.841 | 0.968 | 0.855 | 12 mm | 12 mm | 0.914 | 13 mm | 11 mm | 0.827 | 0.72 | 11 mm
O=C(c1ccc2ccccc2c1)c1cc(-c2ccccc2)nc2[nH]c(=S)[nH]c(=O)c12 |  | 10 mm | 11 mm | 12 mm |  |  |  |  | 10 mm | 11 mm |  | 11 mm | 12 mm |  |  | 10 mm
NYSTATIN |  |  |  |  |  |  |  |  | 12 mm |  |  |  | 11 mm |  |  | 
COc1ccc(-c2cc(C#N)c3c(=O)[nH]c(=S)[nH]c3n2)cc1 | 0.836 |  |  |  | 0.914 | 0.941 | 1.046 | 0.948 |  |  | 0.968 |  |  | 0.897 | 0.808 | 
CCOC(=O)c1cc(-c2ccc(OC)cc2)nc2[nH]c(=S)[nH]c(=O)c12 | 0.776 |  |  |  | 0.927 | 0.977 | 1.018 | 0.948 |  |  | 1 |  |  | 0.915 | 0.646 | 
N#Cc1cc(-c2ccccc2)nc2[nH]c(=S)[nH]c(=O)c12 |  | 11 mm | 12 mm | 12 mm |  |  |  |  | 12 mm | 11 mm |  | 11 mm | 12 mm |  |  | 12 mm
COc1ccc(-c2cc(C(=O)c3cccs3)c3c(=O)[nH]c(=S)[nH]c3n2)cc1 |  | 11 mm | 12 mm | 14 mm |  |  |  |  | 12 mm | 11 mm |  | 11 mm | 12 mm |  |  | 12 mm
CC1(C)S[C@@H]2[C@H](NC(=O)[C@H](N)c3ccccc3)C(=O)N2[C@H]1C(=O)O [AMPICILLIN] |  | 18 mm | 30 mm | 13 mm |  |  |  |  |  | 20 mm |  | 19 mm |  |  |  | 11 mm
CCOC(=O)c1cc(-c2ccccc2)nc2[nH]c(=S)[nH]c(=O)c12 |  | 11 mm | 11 mm | 12 mm |  |  |  |  | 11 mm | 11 mm |  | 11 mm | 12 mm |  |  | 11 mm
COc1ccc(-c2cc(C(=O)c3ccco3)c3c(=O)[nH]c(=S)[nH]c3n2)cc1 |  | 11 mm | 11 mm | 12 mm |  |  |  |  | 11 mm | 11 mm |  | 11 mm | 12 mm |  |  | 11 mm
O=C(c1cccs1)c1cc(-c2ccccc2)nc2[nH]c(=S)[nH]c(=O)c12 | 0.808 | 13 mm | 12 mm | 13 mm | 0.85 | 0.905 | 1.05 | 0.943 | 13 mm | 12 mm | 1.005 | 12 mm | 12 mm | 0.869 | 0.641 | 13 mm
COC(=O)c1c(-c2ccccc2)nc2[nH]c(=S)[nH]c(=O)c2c1C(=O)OC |  | 16 mm | 15 mm | 15 mm |  |  |  |  | 15 mm | 16 mm |  | 16 mm | 16 mm |  |  | 16 mm
COC(=O)c1c(-c2ccc(OC)cc2)nc2[nH]c(=S)[nH]c(=O)c2c1C(=O)OC | 0.808 | 14 mm | 14 mm | 14 mm | 0.709 | 0.786 | 0.895 | 0.962 | 14 mm | 15 mm | 0.823 | 14 mm | 14 mm | 0.887 | 0.743 | 14 mm
